# *1 amine or outer side, *2 acyl side, *3 side chain or, on linkers, in order; H or OH if unused. Where a SMILES comes first, the peptide text is derived from it. [ ]: non-standard residue; d: D form. The star is where a group is joined. X1 = O=C(COCC(=O)*)Nc1ccc(-c2c3nc(c(-c4ccccc4)c4ccc([nH]4)c(-c4ccccc4)c4nc(c(-c5ccccc5)c5ccc2[nH]5)C=C4)C=C3)cc1; NH(CH2CH2O)6CH2CO = O=C(COCCOCCOCCOCCOCCOCCN[*:1])[*:2]
# How the values were obtained:
# [1] = test system: HEp-2; assay: Cellular uptake in human HEp2 cells at 10 uM; format: ADME, cell-based; details: hep-2, 10 µM
# Method in brief: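 HEp2 cells seeded at 10 000 per well and grown overnight, then exposed to 10 µM conjugate (diluted into medium from 10 mM water stocks) for 0, 1, 2, 4, 8 and 24 h. After PBS wash, cells lysed in 0.25% Triton X-100/PBS. Conjugate quantified by fluorescence at 410/650 nm (ex/em), and cell number by CyQuant.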
# [2] = test system: HEp-2; assay: Dark cytotoxicity against human HEp2 cells at 100 uM; format: functional, cell-based
# Method in brief: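 HEp2 cells seeded at 10 000 per well and allowed 36-48 h to attach. They were given increasing conjugate concentrations up to 100 µM and incubated overnight without light. Viability was read with Cell Titer Blue fluorescence at 520/584 nm and normalized to untreated cells (100%) and 0.2% saponin-treated cells (0%).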
# [3] = test system: HEp-2; assay: Phototoxicity against human HEp2 cells at 10 uM; format: cell-based
# Method in brief: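 HEp2 cells seeded and attached 36-48 h, then loaded overnight with conjugate at 0, 0.625, 1.25, 2.5, 5 and 10 µM. Medium was swapped for medium with 50 mM HEPES pH 7.4. Cells were irradiated on ice for 10 min with a 100 W halogen lamp through a 610 nm long-pass filter and a water IR filter, about 0.5 J/cm2. After overnight incubation, viability was read by Cell Titer Blue.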
# [4] = Homo sapiens, HEp-2, read-out: IC50
Activity [1],Structure (SMILES),"IC50 [2, 4] [µM]",IC50 ([3]; hep-2),"IC50 ([3]; Homo sapiens, HEp-2, light or radiation study, read-out: IC50) [µM]",IC50 ([2]; hep-2)
Active,N=C(N)NCCC[C@H](NC(=O)CNC(=O)COCCOCCOCCOCCOCCOCCNC(=O)COCC(=O)Nc1ccc(-c2c3nc(c(-c4ccccc4)c4ccc([nH]4)c(-c4ccccc4)c4nc(c(-c5ccccc5)c5ccc2[nH]5)C=C4)C=C3)cc1)C(=O)N[C@@H](CCCN=C(N)N)C(=O)N[C@@H](CCCN=C(N)N)C(=O)N[C@@H](CCCN=C(N)N)C(=O)N[C@@H](CCCN=C(N)N)C(=O)N[C@@H](CCCNC(=N)N)C(=O)N[C@@H](CCCNC(=N)N)C(=O)N[C@@H](CCCN=C(N)N)C(=O)O,75,Active,,
Active,NCCCC[C@H](NC(=O)[C@H](CCCN=C(N)N)NC(=O)CNC(=O)COCCOCCOCCOCCOCCOCCNC(=O)COCC(=O)Nc1ccc(-c2c3nc(c(-c4ccccc4)c4ccc([nH]4)c(-c4ccccc4)c4nc(c(-c5ccccc5)c5ccc2[nH]5)C=C4)C=C3)cc1)C(=O)N[C@@H](CCCCN)C(=O)N[C@@H](CCCN=C(N)N)C(=O)N[C@@H](CCCN=C(N)N)C(=O)N[C@@H](CCC(N)=O)C(=O)N[C@@H](CCCN=C(N)N)C(=O)N[C@@H](CCCN=C(N)N)C(=O)N[C@@H](CCCN=C(N)N)C(=O)N1CCC[C@H]1C(=O)N1CCC[C@H]1C(=O)N[C@@H](CCC(N)=O)C(N)=O,30,Active,,
Active,CC(C)[C@H](NC(=O)[C@H](CCCCN)NC(=O)[C@H](CCCN=C(N)N)NC(=O)[C@H](CCCCN)NC(=O)[C@H](CCCCN)NC(=O)[C@H](CCCCN)NC(=O)[C@@H]1CCCN1C(=O)CNC(=O)COCCOCCOCCOCCOCCOCCNC(=O)COCC(=O)Nc1ccc(-c2c3nc(c(-c4ccccc4)c4ccc([nH]4)c(-c4ccccc4)c4nc(c(-c5ccccc5)c5ccc2[nH]5)C=C4)C=C3)cc1)C(N)=O (X1-[NH(CH2CH2O)6CH2CO]GPKKKRKV-NH2),90,,1.5,
Active,CC(C)[C@H](NC(=O)[C@H](CCCCN)NC(=O)[C@H](CCCN=C(N)N)NC(=O)[C@H](CCCCN)NC(=O)[C@H](CCCCN)NC(=O)[C@H](CCCCN)NC(=O)[C@@H]1CCCN1C(=O)CNC(=O)COCC(=O)NCCOCCOCCOCCOCCOCCOCCOCCNC(=O)COc1ccc(-c2c3nc(c(-c4ccc(OCC(=O)O)cc4)c4ccc([nH]4)c(-c4ccc(OCC(=O)O)cc4)c4nc(c(-c5ccc(OCC(=O)O)cc5)c5ccc2[nH]5)C=C4)C=C3)cc1)C(N)=O,,Not Active,,Not Active
Active,NCCCC[C@H](NC(=O)[C@H](CCCN=C(N)N)NC(=O)CNC(=O)COCC(=O)NCCOCCOCCOCCOCCOCCOCCOCCNC(=O)COc1ccc(-c2c3nc(c(-c4ccc(OCC(=O)O)cc4)c4ccc([nH]4)c(-c4ccc(OCC(=O)O)cc4)c4nc(c(-c5ccc(OCC(=O)O)cc5)c5ccc2[nH]5)C=C4)C=C3)cc1)C(=O)N[C@@H](CCCCN)C(=O)N[C@@H](CCCN=C(N)N)C(=O)N[C@@H](CCCN=C(N)N)C(=O)N[C@@H](CCC(N)=O)C(=O)N[C@@H](CCCN=C(N)N)C(=O)N[C@@H](CCCN=C(N)N)C(=O)N[C@@H](CCCN=C(N)N)C(=O)N1CCC[C@H]1C(=O)N1CCC[C@H]1C(=O)N[C@@H](CCC(N)=O)C(N)=O,,Not Active,,Not Active

# — ChEMBL document CHEMBL1149419, “Peptide-mediated cell transport of water soluble porphyrin conjugates” (J Med Chem, 2006)
